Results pooled from the literature.
Antigen peptide transporter 1/Antigen peptide transporter 2: Antigen peptide transporter 1/Antigen peptide transporter 2 (Homo sapiens, UniProt Q03518+Q03519)
Slc6a3: Sodium-dependent dopamine transporter (Slc6a3, Rattus norvegicus, UniProt P23977)

SMILES | target | test | setting | endpoint | value
CSCC[C@H](NC(=O)[C@@H]1CCCN1C(=O)[C@H](CCCNC(=N)N)NC(=O)[C@H](CC(C)C)NC(=O)[C@@H]1CCCN1C(=O)[C@@H](NC(=O)[C@H](C)N)C(C)C)C(=O)N[C@H](C(=O)N[C@@H](Cc1ccc(O)cc1)C(=O)N[C@@H](C)C(=O)O)[C@@H](C)O | Antigen peptide transporter 1/Antigen peptide transporter 2 | ligand displacement |  | IC50 | 5000 nM
COC(=O)C(NC(=O)c1cn(CCCCCO)c2ccccc12)C(C)(C)C (centres unmarked) | Cannabinoid receptor 1 (Cnr1, Rattus norvegicus, UniProt P20272) | ligand displacement, radioligand | cell membranes | IC50 | 106 nM
COc1ccc2cccc(C(CO)CNC(=O)CF)c2c1 (centres unmarked) | Melatonin receptor type 1B (MTNR1B, Homo sapiens, UniProt P49286) | cAMP, agonist, TR-FRET |  | EC50 | 17.8 nM
CC[C@H](C)[C@H](NC(=O)[C@H](CC(C)C)NC(=O)[C@@H](N)CO)C(=O)NCC(=O)N[C@@H](CCCCN)C(=O)N[C@H](C(N)=O)C(C)C | Proteinase-activated receptor 2 (F2RL1, Homo sapiens, UniProt P55085) | calcium signal, agonist |  | EC50 | 28200 nM
CNC(C)C(=O)c1cccc(Cl)c1 (centres unmarked) | Slc6a3 | transporter uptake, inhibitor, radiometric |  | IC50 | 342 nM
O=c1c(O)c(-c2ccc(O)c(O)c2)oc2cc(O)cc(O)c12 | CX3C chemokine receptor 1 (CX3CR1, Homo sapiens, UniProt P49238) | β-arrestin recruitment, antagonist |  | IC50 | 4500 nM
CC(NC(C)(C)C)C(=O)c1ccccc1 (centres unmarked) | Slc6a3 | transporter uptake, inhibitor, radiometric |  | IC50 | 1310 nM
CC[C@H](C)[C@H](NC(=O)[C@H](C)NC(=O)CN)C(=O)N[C@@H](CC(=O)O)C(=O)N[C@@H](CCCCN)C(=O)N1CCC[C@H]1C(=O)N[C@H](C(=O)N[C@@H](CC(C)C)C(=O)N[C@@H](CCCCN)C(=O)O)[C@@H](C)CC | Antigen peptide transporter 1/Antigen peptide transporter 2 | ligand displacement |  | IC50 | 8200 nM
